Bioassay records as filed in PubChem BioAssay.
An excerpt weighted towards active compounds, which were near 3.7% of everything screened.
KCNK3 block = human KCNK3 channel inhibition, primary screen; O14649; CHO-KCNK3 thallium flux, FluxOR fluorescence; active compounds read low; B-score at 10 µM; 340,000 compounds, 0.84% hits; AID 602410;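 active = B-score under library mean minus 4 SD, starting fluorescence ratio at most library mean plus 5 SD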;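 note: more negative B-score means stronger inhibition of thallium flux through KCNK3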
Target sequence (O14649 whole entry, looked up): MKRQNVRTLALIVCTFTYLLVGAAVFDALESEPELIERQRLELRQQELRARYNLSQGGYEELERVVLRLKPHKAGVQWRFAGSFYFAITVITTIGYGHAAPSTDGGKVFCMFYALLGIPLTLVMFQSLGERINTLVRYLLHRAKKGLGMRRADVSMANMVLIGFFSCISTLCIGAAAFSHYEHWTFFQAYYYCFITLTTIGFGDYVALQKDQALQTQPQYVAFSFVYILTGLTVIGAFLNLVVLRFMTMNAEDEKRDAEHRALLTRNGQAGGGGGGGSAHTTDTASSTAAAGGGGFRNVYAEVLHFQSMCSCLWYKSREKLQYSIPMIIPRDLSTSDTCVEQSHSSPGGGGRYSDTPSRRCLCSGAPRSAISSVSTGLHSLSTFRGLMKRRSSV
hERG rescue = hERG (human) protection from proarrhythmic block | Q12809 | CHO-hERG, FluxOR thallium flux, dofetilide IC70 present | activation (rescue from dofetilide block), less the hit threshold, % at 10 µM | 310,000 compounds, 0.51% hits | AID 1511;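 active = activation above the mean of controls blocked by dofetilide plus 5 SD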;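 note: thallium influx through hERG after potassium depolarization seen as dye fluorescence rise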
Kir21 block = Kir2.1 (mouse) channel inhibition. P35561. HEK293-Kir2.1, FluxOR thallium flux fluorescence; active compounds read low. B-score at 10 µM. 310,000 compounds, 0.85% hits;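 active = fluorescence ratio B-score at or below minus 3 SD of library scores, with starting-brightness B-score within 2 SD, cut at about -4.2 in these data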;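 note: channel flux triggered by added potassium and thallium sulfate stimulus; B-score of peak minus minimum fluorescence over baseline after thallium stimulus; more negative B-score means stronger Kir2.1 block with less thallium influx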
KCNQ1 act = potentiates or activates the human KCNQ1 potassium channel | 310,000 compounds, 0.35% hits | B-score at 10 µM | CHO-K1 KCNQ1, thallium flux FluxOR fluorescence; active compounds read high | P51787;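 active = fluorescence ratio B-score, a plate-corrected score, at least three library SD, with initial intensity B-score within 5 SD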
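Test system: CHO-K1 cells stably expressing KCNQ1 / Medium: assay buffer / Also added: depolarizing K+/Tl+ stimulus, K2SO4 and Tl2SO4 each 12.5 mM in 5x stock / Incubation: 90 min dye loading and 20 min compound exposure, both at room temperature / Signal: thallium influx via FluxOR fluorescence, kinetic imaging / Evaluation: B score of baseline-normalized fluorescence ratio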
KCNK9 block = inhibitors of human KCNK9 two-pore domain potassium channel; Q9NPC2; HEK293 KCNK9, FluxOR thallium flux fluorescence; active compounds read low; B-score at 10 µM; 310,000 compounds, 1.2% hits;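 active = ratio B-score over 3 SD below the library mean, with starting fluorescence within 5 SD of its mean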;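 note: negative B-score means less thallium flux so channel inhibition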
KCNQ1 block = human KCNQ1 channel inhibition. P51787. B-score at 10 µM. 310,000 compounds, 1.3% hits. CHO-K1 KCNQ1, FluxOR thallium flux fluorescence; active compounds read high;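 active = compounds whose thallium flux B-score, printed positive for inhibition, exceeds three library SD while starting fluorescence stays within three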;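 note: channel opened by potassium depolarization with thallium stimulus after 20 min compound exposure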
KCNK9 block conf = human KCNK9 inhibitor confirmation; HEK293 KCNK9 cells, FluxOR thallium flux fluorescence; 4,900 compounds, 43% hits; inhibition, % at 10 µM; AID 492992; shares compounds with KCNK9 block;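 active = thallium signal inhibited by more than 5 SD of the compound-free buffer control wells, on both duplicate plates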
Kir21 sel = tests whether KCNK9 modulators also affect mouse Kir2.1 | 4,900 compounds, 4% hits | shares compounds with KCNK9 block | Kir2.1 cells, FluxOR thallium flux fluorescence | AID 492993 | inhibition, % at 10 µM;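 active = thallium signal drop more than 5 SD beyond the mean of the no-compound control wells, seen in both duplicate plates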;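 note: signal is fluorescence rise after thallium addition divided by baseline fluorescence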
HEK293 Tl ctr = non-induced cell nonspecific activity of KCNK9 modulators. shares compounds with KCNK9 block. non-induced KCNK9-HEK293, FluxOR thallium flux. inhibition, % at 10 µM. 4,900 compounds, 40% hits. AID 492997;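 active = thallium signal drop beyond 5 SD of the untreated control mean, on both duplicate plates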
Each line names hits and unclear results; the compound was inactive in the other large screens (follow-up assays come after a bar, where shown).

O=c1c2ccccc2nc2n1CCC2O (configuration not stated)	none
O=C(Nc1ccc(Br)cc1)c1cccc(N2C(=O)C3CCCCC3C2=O)c1 (configuration not stated)	none
COc1ccc(C(=O)Nn2c(SCC(=O)c3ccccc3)nc3ccccc3c2=O)cc1	none
Cc1cc(C)cc(Oc2nc(C(F)(F)F)nc3ccccc23)c1	none | KCNK9 block conf inactive | Kir21 sel inactive | HEK293 Tl ctr 24.0%
COc1ccc(CNC(=O)C(C)OC(=O)c2cccc(N(C)C)c2)cc1 (configuration not stated)	none (no result: hERG rescue, Kir21 block, KCNQ1 act, KCNK9 block, KCNQ1 block)
Cc1cc(SCC(=O)N/N=C/c2ccc(O)c(O)c2O)c(C)cc1Br	none | KCNK9 block conf inactive | Kir21 sel inactive | HEK293 Tl ctr inactive
COc1ccc(C/C(=N\O)c2ccc(OC)cc2)cc1	none | KCNK9 block conf inactive | Kir21 sel inactive | HEK293 Tl ctr inactive
COCCC1CCCCN1Cc1cn(-c2ccccc2)nc1-c1ccc2c(c1)OCO2 (configuration not stated)	none | KCNK9 block conf inactive | Kir21 sel inactive | HEK293 Tl ctr inactive
Cc1ccc(S(=O)(=O)N2CCN(C3CC(=O)N(CCc4ccccc4)C3=O)CC2)cc1C (configuration not stated)	none | KCNK9 block conf inactive | Kir21 sel inactive | HEK293 Tl ctr inactive
Clc1ccc(Cl)c2sc(N3CCCC3)nc12	none
Cc1cccc(NC(=O)CSc2cc(C)c(C#N)c3nc4ccccc4n23)c1	none | KCNK9 block conf inactive | Kir21 sel inactive | HEK293 Tl ctr inactive
c1csc(-c2noc(COc3ccc4c(c3)CCCC4)n2)c1	none | KCNK9 block conf inactive | Kir21 sel inactive | HEK293 Tl ctr inactive
COc1cc(OC)nc(Oc2ccccc2C(=O)Oc2ccc(F)cc2Cl)n1	KCNK9 block -9.1 | KCNK9 block conf 59% | Kir21 sel inactive | HEK293 Tl ctr 39%
COc1ccc(CC2(C)OC(c3ccc(C)cc3)=NN2C(C)=O)cc1 (configuration not stated)	none | KCNK9 block conf inactive | Kir21 sel inactive | HEK293 Tl ctr inactive
Nc1nonc1-n1nnc(C(=O)N/N=C/c2ccoc2)c1-c1ccccc1	none
CCOc1ccc(N2C(=O)c3cccnc3C2Nc2ccc(C)c(C)c2)cc1 (configuration not stated)	none | KCNK9 block conf inactive | Kir21 sel inactive | HEK293 Tl ctr inactive
Cc1ccc(/C=N/NC(=O)CSc2nc3ccccc3n2Cc2ccc(Cl)cc2)o1	KCNK9 block -21.2 | KCNK9 block conf 62.5% | Kir21 sel inactive | HEK293 Tl ctr 50.5%
O=C(Nc1ccc(S(=O)(=O)Nc2cnc3ccccc3n2)cc1)c1cccc(OC(F)F)c1	none
COc1ccc(C(=O)CN2CCN(CCN3C(=O)c4cccc5cccc(c45)C3=O)CC2)cc1	none | KCNK9 block conf inactive | Kir21 sel inactive | HEK293 Tl ctr inactive
O=C(COC(=O)c1ccc(NC(=O)C2CC=CCC2C(=O)O)cc1)c1ccccc1 (configuration not stated)	none
Cc1ccc(-c2noc(CN(C(=O)C(c3ccccc3)c3ccccc3)C(C)C)n2)cc1	KCNK9 block -12 | KCNK9 block conf 40% | Kir21 sel inactive | HEK293 Tl ctr 33%
O=C(Nc1ccc(Br)cc1)c1cccc(S(=O)(=O)Nc2ccccn2)c1	none
CC(=O)N(C)c1ccc(N=NC2C(=O)N(C(N)=S)N=C2C)cc1 (configuration not stated)	none
CN(C)/N=C/c1ccc(Sc2ccccc2[N+](=O)[O-])o1	none | KCNK9 block conf inactive | Kir21 sel inactive | HEK293 Tl ctr inactive
C=CCCC1(C)C(=O)N(c2ccccc2)c2ccccc21 (configuration not stated)	Kir21 block -6, KCNK9 block -8.9 | KCNK9 block conf 42% | Kir21 sel inactive | HEK293 Tl ctr 39%
CCOC(=O)C1CCCN(CCc2ccccc2)C1 (configuration not stated)	none
COc1ccccc1C(c1nnnn1C(C)(C)C)N1CCN(C(=O)c2ccco2)CC1 (configuration not stated)	KCNK9 block -14 | KCNK9 block conf 54% | Kir21 sel inactive | HEK293 Tl ctr 46%
C(=N\N1CCN(Cc2cccc3ccccc23)CC1)/c1ccco1	none | KCNK9 block conf inactive | Kir21 sel inactive | HEK293 Tl ctr inactive
COc1ccccc1CC(=O)Nc1nc(-c2ccc(F)c(F)c2)cs1	KCNK9 block -17.1 | KCNK9 block conf inactive | Kir21 sel inactive | HEK293 Tl ctr 39.0%
O=C(/C=C1\NC2(CCCC2)Cc2ccccc21)C(=O)N/N=C/c1ccc(O)c(O)c1	KCNK9 block -9.96 | KCNK9 block conf 48.5% | Kir21 sel inactive | HEK293 Tl ctr 29.5%
COc1cccc(C(=O)N2CCN(Cc3ccc(OC)cc3OC)CC2)c1	none
O=C(NC12CC3CC(CC(C3)C1)C2)c1cc(F)c(F)c(F)c1F	none | KCNK9 block conf inactive | Kir21 sel inactive | HEK293 Tl ctr inactive
CC(C)Cn1cnc2c(c(-c3ccccc3)c(-c3ccccc3)n2Cc2ccco2)c1=N	Kir21 block -9.72, KCNK9 block -9.85, KCNQ1 block 9 | KCNK9 block conf 67.5% | Kir21 sel 56.5% | HEK293 Tl ctr 28.5%
Cc1ccc(C)c(N2CCN(C(=O)c3cc(S(=O)(=O)N4CCOCC4)ccc3F)CC2)c1	none | KCNK9 block conf inactive | Kir21 sel inactive | HEK293 Tl ctr inactive
Cc1ccc(C(C)NC(=O)c2cc3cc(Br)ccc3oc2=N)cc1 (configuration not stated)	KCNQ1 block 7 | KCNK9 block conf inactive | Kir21 sel inactive | HEK293 Tl ctr inactive
CCCCN(CC)C(=O)c1cc2cc3ccc(Cl)cc3nc2o1	KCNK9 block -8.46 | KCNK9 block conf 44.0% | Kir21 sel inactive | HEK293 Tl ctr inactive
O=C(/C=C/c1cn(CC(O)CN2CCCCC2)c2ccccc12)c1ccccc1 (configuration not stated)	none
O=C(CSc1nnc2ccccn12)NNC(=O)c1ccccc1F	none (no result: hERG rescue, Kir21 block, KCNQ1 act, KCNK9 block, KCNQ1 block)
O=S(=O)(c1cccc(F)c1)N1CCN(Cc2ccc3c(c2)OCO3)CC1	none | KCNK9 block conf inactive | Kir21 sel inactive | HEK293 Tl ctr inactive
COc1ccccc1N1C(C)=CC(=C(C#N)c2nc3ccccc3s2)C=C1C	KCNK9 block -8.36 | KCNK9 block conf 37.0% | Kir21 sel inactive | HEK293 Tl ctr 70.0%
